From ChEMBL document CHEMBL3352788, “Characterization of selective exosite-binding inhibitors of matrix metalloproteinase 13 that prevent articular cartilage degradation in vitro” (J Med Chem, 2014) come the findings set out here.

The target of one data set is Collagenase 3 (Homo sapiens, UniProt P45452). The data set can be described thus: Inhibition of full-length recombinant human MMP-13 assessed as prevention of bovine type-2 collagen degradation at 10 uM after 18 hrs by cartilage explant assay. The method, boiled down: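 Bovine articular cartilage pieces (~3 mm2) were made nonviable by three freeze–thaw cycles in LN2 and trypsin-digested for 4 h to remove aggrecan. They were then incubated with 100 nM MMP-13 ± compound for 18 h at 37 °C, 5% CO2, in triplicate at a single concentration. Released collagen fragments were measured by C1,2C ELISA and normalized to undigested and MMP-13-digested controls.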

For a further data set, the target named is Cytochrome P450 3A4 (Homo sapiens, UniProt P08684). The data set can be described thus: Inhibition of CYP3A4 (unknown origin) using testosterone substrate at 20 uM. It counts as ADME. The method, boiled down:
(§1)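 Human liver microsomes with probe substrate and an NADPH-regenerating system in 0.1 M potassium phosphate pH 7.4 at 37 °C, run in duplicate. Inhibitor at 0–20 μM (0–2.5 μM for one compound), eight concentrations. Reactions were stopped with acetonitrile/formic acid containing isotope-labelled internal standard, and metabolite area ratios were compared with and without inhibitor. IC50 was taken by linear interpolation between bracketing concentrations.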

The target of data set [1] is T1, CYP2D6 (Homo sapiens, UniProt P10635). Briefly: (§2) Inhibition of CYP2D6 (unknown origin) using dextromethophan substrate at 20 uM. The settings on record: probe dextromethophan. In kind it is ADME. Summed up:
as §1

Data set [2] addresses T2, CYP2C8 (Homo sapiens, UniProt P10632). Briefly: (§3) Inhibition of CYP2C8 (unknown origin) using amodiaquine substrate at 20 uM. In kind it is ADME. The settings on record: probe amodiaquine. The method, boiled down: as §1
Data set [3] addresses T3, CYP1A2 (Homo sapiens, UniProt P05177). Briefly: Inhibition of CYP1A2 (unknown origin) using tacrin substrate at 20 uM. It counts as ADME. The settings on record: probe tacrin. The method, boiled down: as §1
In data set [4] the target is T4, CYP2C19 (Homo sapiens, UniProt P33261). Briefly: (§4) Inhibition of CYP2C19 (unknown origin) using (S)-mephentoin substrate at 20 uM. It counts as ADME. The settings on record: probe (S)-mephentoin. Summed up: as §1
T4 sequence (P33261 whole entry): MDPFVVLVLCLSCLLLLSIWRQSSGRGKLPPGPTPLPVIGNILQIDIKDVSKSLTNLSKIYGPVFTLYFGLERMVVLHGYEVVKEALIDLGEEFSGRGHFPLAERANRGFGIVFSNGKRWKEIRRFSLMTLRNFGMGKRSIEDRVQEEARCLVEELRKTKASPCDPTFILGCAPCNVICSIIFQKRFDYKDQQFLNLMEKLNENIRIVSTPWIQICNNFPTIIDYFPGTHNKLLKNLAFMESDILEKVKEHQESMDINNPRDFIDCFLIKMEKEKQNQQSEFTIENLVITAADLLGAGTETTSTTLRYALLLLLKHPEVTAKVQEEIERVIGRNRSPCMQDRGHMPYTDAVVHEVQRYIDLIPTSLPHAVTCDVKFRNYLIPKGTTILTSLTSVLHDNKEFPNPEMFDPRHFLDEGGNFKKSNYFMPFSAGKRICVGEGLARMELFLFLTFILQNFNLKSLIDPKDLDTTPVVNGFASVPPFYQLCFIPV
The target in another data set is Cytochrome P450 2D6 (Homo sapiens, UniProt P10635). The description is as §2. In kind it is ADME. The settings on record: 20 µM. Summed up:
as §1

The next data set addresses T5, Cytochrome P450 2C8 (Homo sapiens, UniProt P10632).
T5 sequence (P10632 whole entry): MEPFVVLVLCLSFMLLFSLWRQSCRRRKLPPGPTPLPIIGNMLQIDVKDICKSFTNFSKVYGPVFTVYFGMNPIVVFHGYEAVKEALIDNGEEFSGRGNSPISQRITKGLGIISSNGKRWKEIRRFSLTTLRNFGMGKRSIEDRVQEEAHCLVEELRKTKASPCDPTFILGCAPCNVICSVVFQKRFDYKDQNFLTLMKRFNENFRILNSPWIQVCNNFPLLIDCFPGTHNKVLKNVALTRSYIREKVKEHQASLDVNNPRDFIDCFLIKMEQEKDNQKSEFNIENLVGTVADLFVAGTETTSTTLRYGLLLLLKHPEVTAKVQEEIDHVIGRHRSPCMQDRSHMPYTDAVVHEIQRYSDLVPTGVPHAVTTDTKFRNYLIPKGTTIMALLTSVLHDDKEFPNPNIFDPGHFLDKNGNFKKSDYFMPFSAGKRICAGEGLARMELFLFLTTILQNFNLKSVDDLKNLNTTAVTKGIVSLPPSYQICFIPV
The data set is described as §3. In kind it is ADME. The settings on record: 20 µM. The method, boiled down: as §1

The next data set deals with T6, Caspase-2 (Homo sapiens) (UniProt P42575).
T6 sequence (whole entry): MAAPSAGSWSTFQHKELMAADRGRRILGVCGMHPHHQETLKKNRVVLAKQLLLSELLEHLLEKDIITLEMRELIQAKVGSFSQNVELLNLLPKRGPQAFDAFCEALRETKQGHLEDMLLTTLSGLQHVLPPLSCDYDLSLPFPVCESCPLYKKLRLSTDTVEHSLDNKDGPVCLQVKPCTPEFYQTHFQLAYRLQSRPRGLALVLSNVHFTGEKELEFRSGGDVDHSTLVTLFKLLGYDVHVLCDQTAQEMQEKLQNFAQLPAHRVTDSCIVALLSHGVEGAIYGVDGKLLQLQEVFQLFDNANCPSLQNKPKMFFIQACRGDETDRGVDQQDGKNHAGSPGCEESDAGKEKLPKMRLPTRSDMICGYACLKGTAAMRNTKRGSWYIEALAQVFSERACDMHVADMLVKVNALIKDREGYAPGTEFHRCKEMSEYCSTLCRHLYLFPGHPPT
Briefly: Inhibition of recombinant human caspase 2 using DEVDAA substrate at up to 5 uM after 3 hrs. Summed up:
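Outsourced microfluidic protease panel. Compound was preincubated with each protease for 30 min at 25 °C, then peptide substrate was added for 3 h at 25 °C and quenched with SDS/EDTA/iodoacetate. Substrate-to-product conversion was measured on LabChip. Compounds were tested singly in a 12-point 3-fold dilution series, top 20 μM (5 μM for two reference compounds).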

Data set [5] deals with Coagulation factor X (Homo sapiens) (UniProt P00742). Briefly: Inhibition of recombinant human factor 10a using ALPRTMFIQ substrate at up to 5 uM after 3 hrs. Summed up: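 In this microfluidic protease panel, enzyme and compound were preincubated 30 min at 25 °C. The peptide substrate was added and the reaction was incubated 3 h at 25 °C, then quenched (SDS, EDTA, iodoacetate). Activity was read as % substrate converted to product. Dose–response was singlicate, 12-point 3-fold dilutions spanning 5 μM to 0.028 nM. IC50 was the concentration leaving 50% activity relative to no-compound control.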
Coagulation factor X (Homo sapiens), sequence (P00742 41-179 limits assumed): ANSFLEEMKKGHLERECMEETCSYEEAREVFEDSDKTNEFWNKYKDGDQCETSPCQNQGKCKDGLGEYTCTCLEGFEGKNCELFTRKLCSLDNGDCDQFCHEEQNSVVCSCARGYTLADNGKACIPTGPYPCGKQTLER
Coagulation factor X (Homo sapiens), sequence (P00742 235-488 limits assumed): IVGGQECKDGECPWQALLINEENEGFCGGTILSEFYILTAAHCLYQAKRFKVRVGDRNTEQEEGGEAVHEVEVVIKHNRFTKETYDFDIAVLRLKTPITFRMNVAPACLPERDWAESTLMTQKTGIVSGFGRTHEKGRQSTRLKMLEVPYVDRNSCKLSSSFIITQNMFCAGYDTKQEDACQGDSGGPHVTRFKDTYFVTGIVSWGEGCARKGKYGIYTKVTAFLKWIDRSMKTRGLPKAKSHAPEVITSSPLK

The target of the next data set is Cytochrome P450 2C19 (Homo sapiens, UniProt P33261). Described as §4. The settings on record: 20 µM. In kind it is ADME. Summed up: as §1
Cytochrome P450 2C19, sequence (P33261 whole entry): as the sequence (P33261 whole entry) above
For data set [6], the target named is T2, CYP2C8. The data set can be described thus: Inhibition of CYP2C8 (unknown origin) using amodiaquine substrate at 2.5 uM. In kind it is ADME. The settings on record: probe amodiaquine. Summed up: as §1
Data set [7] addresses T1, CYP2D6. Briefly: Inhibition of CYP2D6 (unknown origin) using dextromethophan substrate at 2.5 uM. In kind it is ADME. The settings on record: probe dextromethophan. The method, boiled down:
as §1

Data set [8] addresses T3, CYP1A2. Briefly: Inhibition of CYP1A2 (unknown origin) using tacrin substrate at 2.5 uM. The settings on record: probe tacrin. In kind it is ADME. The method, boiled down: as §1
The target in a further data set is CYP2C9 (Homo sapiens, UniProt P11712). Briefly: Inhibition of CYP2C9 (unknown origin) using diclofenac substrate at 2.5 uM. In kind it is ADME. The settings on record: probe diclofenac. Summed up:
as §1

In data set [9] the target is T4, CYP2C19. The data set can be described thus: Inhibition of CYP2C19 (unknown origin) using (S)-mephentoin substrate at 2.5 uM. In kind it is ADME. The settings on record: probe (S)-mephentoin. The method, boiled down: as §1
Another data set has as its target CYP2B6 (Homo sapiens, UniProt P20813). The data set can be described thus: Inhibition of CYP2B6 (unknown origin) using bupropion substrate at 2.5 uM. The settings on record: probe bupropion. It counts as ADME. Summed up:
as §1

Cytochrome P450 3A4, sequence (P08684 whole entry): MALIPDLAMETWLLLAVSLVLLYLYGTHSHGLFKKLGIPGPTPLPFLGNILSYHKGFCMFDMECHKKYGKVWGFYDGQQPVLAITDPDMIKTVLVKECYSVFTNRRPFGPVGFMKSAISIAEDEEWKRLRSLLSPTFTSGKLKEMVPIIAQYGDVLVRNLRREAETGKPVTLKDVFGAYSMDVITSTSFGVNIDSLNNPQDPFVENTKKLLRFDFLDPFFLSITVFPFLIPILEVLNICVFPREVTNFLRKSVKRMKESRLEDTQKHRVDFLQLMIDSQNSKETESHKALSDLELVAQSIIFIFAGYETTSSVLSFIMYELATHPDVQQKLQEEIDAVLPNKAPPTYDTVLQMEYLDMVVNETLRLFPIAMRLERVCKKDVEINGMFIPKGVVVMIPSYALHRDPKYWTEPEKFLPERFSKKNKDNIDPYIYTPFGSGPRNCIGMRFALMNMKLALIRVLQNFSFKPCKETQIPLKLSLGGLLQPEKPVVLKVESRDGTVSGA
T3 sequence (P05177 whole entry): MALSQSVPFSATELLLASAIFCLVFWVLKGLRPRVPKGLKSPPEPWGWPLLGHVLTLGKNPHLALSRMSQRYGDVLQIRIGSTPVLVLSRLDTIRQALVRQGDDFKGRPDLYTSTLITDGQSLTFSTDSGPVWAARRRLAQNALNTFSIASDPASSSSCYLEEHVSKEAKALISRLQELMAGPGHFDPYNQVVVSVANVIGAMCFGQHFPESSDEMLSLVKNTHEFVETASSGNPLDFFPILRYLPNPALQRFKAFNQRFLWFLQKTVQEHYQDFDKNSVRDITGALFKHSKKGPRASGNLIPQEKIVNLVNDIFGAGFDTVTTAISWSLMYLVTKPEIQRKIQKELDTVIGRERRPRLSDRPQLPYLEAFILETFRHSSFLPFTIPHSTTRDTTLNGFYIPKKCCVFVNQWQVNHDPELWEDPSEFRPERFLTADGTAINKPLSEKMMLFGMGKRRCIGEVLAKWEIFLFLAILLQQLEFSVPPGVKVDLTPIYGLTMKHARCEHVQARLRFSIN
T1 sequence (P10635 whole entry): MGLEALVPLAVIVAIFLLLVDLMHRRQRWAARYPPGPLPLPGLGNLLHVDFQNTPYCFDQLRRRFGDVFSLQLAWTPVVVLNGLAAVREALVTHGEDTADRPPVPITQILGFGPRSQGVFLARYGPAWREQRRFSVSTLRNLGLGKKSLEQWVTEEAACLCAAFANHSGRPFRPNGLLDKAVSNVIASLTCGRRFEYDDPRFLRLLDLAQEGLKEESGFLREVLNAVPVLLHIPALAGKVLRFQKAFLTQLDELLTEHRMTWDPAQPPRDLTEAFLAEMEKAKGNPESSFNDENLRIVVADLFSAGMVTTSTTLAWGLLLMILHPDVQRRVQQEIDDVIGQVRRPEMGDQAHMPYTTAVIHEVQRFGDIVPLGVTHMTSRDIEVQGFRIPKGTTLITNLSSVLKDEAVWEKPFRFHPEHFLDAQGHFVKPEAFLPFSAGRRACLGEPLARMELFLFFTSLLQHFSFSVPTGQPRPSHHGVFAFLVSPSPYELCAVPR
CYP2B6, sequence (P20813 whole entry): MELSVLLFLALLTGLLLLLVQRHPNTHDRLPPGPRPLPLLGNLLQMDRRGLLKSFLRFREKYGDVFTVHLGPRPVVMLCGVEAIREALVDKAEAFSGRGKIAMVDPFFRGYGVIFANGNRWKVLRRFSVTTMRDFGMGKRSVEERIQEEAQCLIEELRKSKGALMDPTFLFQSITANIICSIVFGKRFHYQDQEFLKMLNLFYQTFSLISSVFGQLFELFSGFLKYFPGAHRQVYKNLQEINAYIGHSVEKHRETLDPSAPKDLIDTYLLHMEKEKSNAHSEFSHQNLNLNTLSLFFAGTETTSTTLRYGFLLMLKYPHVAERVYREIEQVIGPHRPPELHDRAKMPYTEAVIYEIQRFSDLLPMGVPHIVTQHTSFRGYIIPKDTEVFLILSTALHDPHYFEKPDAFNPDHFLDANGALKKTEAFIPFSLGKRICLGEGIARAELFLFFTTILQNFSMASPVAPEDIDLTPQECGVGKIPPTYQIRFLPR
Cytochrome P450 2D6, sequence (P10635 whole entry): as the sequence (P10635 whole entry) above
CYP2C9, sequence (P11712 whole entry): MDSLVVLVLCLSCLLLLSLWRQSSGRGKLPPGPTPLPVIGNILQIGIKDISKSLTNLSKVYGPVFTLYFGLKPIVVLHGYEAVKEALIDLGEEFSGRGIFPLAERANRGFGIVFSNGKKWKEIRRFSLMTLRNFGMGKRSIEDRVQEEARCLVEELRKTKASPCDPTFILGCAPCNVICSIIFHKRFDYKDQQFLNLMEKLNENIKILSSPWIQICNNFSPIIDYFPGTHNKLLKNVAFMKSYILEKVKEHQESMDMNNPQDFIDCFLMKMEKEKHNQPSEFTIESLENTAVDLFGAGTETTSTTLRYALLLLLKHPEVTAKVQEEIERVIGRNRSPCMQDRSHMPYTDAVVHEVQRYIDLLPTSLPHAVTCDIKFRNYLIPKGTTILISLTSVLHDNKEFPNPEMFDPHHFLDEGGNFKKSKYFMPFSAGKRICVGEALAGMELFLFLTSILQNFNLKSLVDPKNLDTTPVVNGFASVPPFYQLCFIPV

As a reminder, the inhibition is the relative decrease from the control value, in per cent. In the case of `Cc1ccc(CSc2nc(O)c3c(n2)CCC3)cc1`, at Collagenase 3, the inhibition came to 59%.
Turning to `COC(=O)c1ccc(CSc2nc3c(c(=O)[nH]2)CCC3)cc1`, the inhibition at Collagenase 3 was 38%. Moreover, the “inhibition (INH)” value against Cytochrome P450 3A4 is below 50%. Besides, the inhibition at 20 µM against CYP2D6 [1] is below 50%; against CYP2C8 [2], below 50%; against CYP1A2 [3], 29%; against CYP2C19 [4] it was below 50%.
Take `Cc1cc(CNC(=O)c2cc(C(=O)NCc3ccc(F)c(C)c3)ncn2)ccc1F`: the inhibition (INH) against Cytochrome P450 3A4, against Cytochrome P450 2D6, on Cytochrome P450 2C8 and against Cytochrome P450 2C19 was above 10% each time. Moreover, the inhibition (on Caspase-2 (Homo sapiens); in data set [5]) was below 10% throughout.
For the molecule `Cn1c(=O)n(Cc2ccc(C(=O)O)cc2)c(=O)c2cc(C#CCc3ccccc3)ccc21`, the inhibition at 2.5 µM at CYP2C8 [6] was below 50%; on CYP2D6 [7], below 50%; at CYP1A2 [8], 17%; against CYP2C9, below 50%; on CYP2C19 [9] it was below 50%; against CYP2B6 it was below 50%. In addition, the inhibition (at Caspase-2 (Homo sapiens); in [5]) was below 10% throughout.
